Hits are enriched below; roughly 3.5% of the tested compounds scored in any of these assays.
MrgX1 ag: activates human MrgX1 receptor signaling. 310,000 compounds, 0.44% hits. B-score at 10 µM. MrgX1-HEK293 cells, Fluo-4 calcium fluorescence, agonist mode; active compounds read high. AID 588627;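 active = calcium response B-score plate-corrected fluorescence ratio at least 3 library SD, with starting fluorescence B-score inside 5 SD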
Target sequence (Q96LB2 whole entry, looked up): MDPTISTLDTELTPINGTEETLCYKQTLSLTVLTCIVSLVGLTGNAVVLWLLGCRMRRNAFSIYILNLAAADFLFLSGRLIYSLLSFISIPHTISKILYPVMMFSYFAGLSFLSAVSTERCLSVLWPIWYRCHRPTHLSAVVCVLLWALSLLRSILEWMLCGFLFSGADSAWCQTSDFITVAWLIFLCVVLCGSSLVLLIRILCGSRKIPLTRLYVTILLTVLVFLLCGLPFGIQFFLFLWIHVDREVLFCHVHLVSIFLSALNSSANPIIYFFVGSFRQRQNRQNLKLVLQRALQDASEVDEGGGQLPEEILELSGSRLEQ
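System – MrgX1-expressing HEK293 cells · Incubation – cells plated overnight, dye loaded 0.5 h 37 °C, 0.5 h room temperature · Technique – kinetic Fluo-4 NW fluorescence of intracellular calcium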
RGS4 block: inhibitors of human RGS4. HEK293 M3R/RGS4 inducible, Fluo-4 calcium flux; active compounds read high; triggered by carbachol at its EC20. B-score at 10 µM. 310,000 compounds, 0.45% hits;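 active = B-score, a plate-corrected calcium signal, over three deviations above library mean, with baseline fluorescence within five deviations of library mean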;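 also: RGS4 expression induced by doxycycline in cells with stable M3 receptor; B-score is computed from the integrated fluorescence ratio over baseline after carbachol; higher B-score means a larger calcium signal and so more RGS4 inhibition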
Target sequence (P49798 whole entry, looked up): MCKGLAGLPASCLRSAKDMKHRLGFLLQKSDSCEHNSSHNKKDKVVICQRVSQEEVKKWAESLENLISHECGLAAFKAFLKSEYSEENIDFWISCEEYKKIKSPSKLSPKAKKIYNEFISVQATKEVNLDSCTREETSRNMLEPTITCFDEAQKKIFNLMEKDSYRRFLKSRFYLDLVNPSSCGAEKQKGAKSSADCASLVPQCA
RGS4 act: RGS4 potentiation or activation. HEK293 M3R/inducible RGS4, carbachol calcium flux Fluo4; active compounds read low. B-score at 10 µM. 310,000 compounds, 0.92% hits;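 active = B-score of the integrated calcium signal more than 4 SD below the library mean, with starting fluorescence not abnormally high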;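 also: negative B-score means reduced calcium response which marks RGS4 activation or potentiation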
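Material: M3R-expressing HEK293 line, RGS4 induced by doxycycline | Schedule: Overnight RGS4 induction, 30 min dye load 37 °C, 20 min compound RT | Measured by: Fluo4 fluorescence kinetic imaging of calcium | Read-out: Integrated calcium ratio converted to B score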
MrgX1 allo act: human MrgX1 positive allosteric modulation, primary screen; Q96LB2; MrgX1-HEK293, Fluo-4 calcium flux, FDSS; active compounds read high; B-score at 10 µM; 310,000 compounds, 0.63% hits; AID 588675;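 active = plate-corrected calcium response at least 3 library SD above typical, normal starting fluorescence, not activating the receptor alone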;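 also: compound read alongside a low EC10 to EC30 dose of BAM8-22 agonist; peak minus trough fluorescence over baseline measured at the second addition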
MrgX1 antag: antagonists of human MrgX1 receptor; Q96LB2; MRGX1-HEK293 calcium flux, Fluo-4, BAM8-22 antagonism; active compounds read low; B-score at 10 µM; 310,000 compounds, 1.3% hits; AID 588676;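 active = calcium-response B-score plate-corrected more than 3 library SD below zero, starting fluorescence within 5 deviations, no agonist response on first addition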;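 also: peak minus trough fluorescence over baseline after final BAM8-22 challenge near maximal dose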
A number is an active result; . = inactive; / = no result shown.

SMILES | MrgX1 ag | RGS4 block | RGS4 act | MrgX1 allo act | MrgX1 antag
Cn1c(=O)c(=O)n(C)c2cc(N3CCOCC3)c(NS(=O)(=O)c3ccc([N+](=O)[O-])cc3)cc21 | . | . | . | 14 | .
O=C(c1ccc(Cl)c(Cl)c1)N1CCN(c2ccccn2)CC1 | . | . | . | . | .
COc1ccc(/C=C/C(=O)c2cc(Cl)ccc2O)c(OC)c1 | . | . | . | . | .
COc1ccc(/C=C(\NC(=O)c2ccc(C)cc2)C(=O)NCCCn2ccnc2)cc1 | . | . | . | . | .
C=CCN1C(=O)[C@@H]2Cc3c([nH]c4ccccc34)C(c3ccc(O)cc3)N2C1=S (stereo not given in full) | . | . | . | . | -5.3
COc1ccc([C@@H]2CC=C(C(=O)O)[C@H](c3ccccc3F)N2S(=O)(=O)c2ccc(C)cc2)cc1OC | . | / | / | . | .
CCCCCCCCCCCCCCCC[n+]1cccc(C(=O)N(CC)CC)c1 | . | . | -9.9 | . | .
CCc1ccc2oc(-c3ccc(OC)cc3)cc(=Nc3c(C)n(C)n(-c4ccccc4)c3=O)c2c1 | . | . | -7.4 | . | .
O=C1NN(c2ccccc2)C(=O)/C1=C/c1coc2ccccc2c1=O | . | . | . | . | .
CCOC(=O)c1c(CN2CCN(C)CC2)n(C)c2cc(Br)c(OC)cc12 | . | . | . | . | .
O=C(Cn1cnc2ccccc2c1=O)c1ccc(OC(F)F)cc1 | . | . | . | . | .
CCC(C)(C)n1nnnc1CN1CCN(C(c2ccccc2)c2ccccc2)CC1 | . | . | -7.5 | . | .
CC1CN(Cc2nc3ccccc3c(=O)[nH]2)CC(C)O1 (stereo not given) | . | . | . | . | .
COc1ccccc1CNC(=O)N1CCN(c2ccccc2Cl)CC1 | . | . | . | . | .
COC(=O)C(=O)/C=C(\O)c1c(C)cc(C)cc1C | . | . | . | . | .
O=C(N/N=C/c1cn(-c2cccs2)nc1-c1ccccc1)c1ccccc1O | . | . | . | . | -8.3
Clc1ccc(-c2nnc(Sc3nc4ccccc4o3)c3ccccc23)cc1 | . | . | . | . | .
CCOc1cc(CNCc2ccccc2)ccc1OCc1ccc(Cl)cc1 | . | . | . | . | .
CCc1ccccc1S(=O)(=O)Cc1ccc(C(=O)N2CCN(c3ccccc3OC)CC2)o1 | . | . | -7.7 | . | .
OC(COc1ccccc1)CN(Cc1ccccc1)CC(O)COc1ccccc1 (stereo not given) | . | / | / | . | .
O=C1NC(=S)S/C1=C1\Sc2ccccc2N1CCCS(=O)(=O)O | . | . | . | . | -4.76
O=C(CS(=O)(=O)Cc1ccccc1)NCc1ccccc1Cl | . | . | . | . | .
COc1ccc(S(=O)(=O)n2ccnc2C)c(C)c1C | . | . | . | . | .
CCCNC(=O)c1nc(C)n(-c2cc(Cl)cc(Cl)c2)n1 | . | . | . | . | .
CC(=O)Nc1ccc(S(=O)(=O)NCc2ccc(C(=O)NCc3ccc(Cl)cc3)cc2)cc1 | . | . | . | . | .
SMILES | MrgX1 ag | RGS4 block | RGS4 act | MrgX1 allo act | MrgX1 antag
Cc1sc2ncnc(NCC(c3ccccc3)N(C)C)c2c1C (stereo not given) | . | . | -7.5 | . | .
COC(=O)C1=C(C)N(C)C(C)=C(C(=O)OC)C1c1ccc(F)c(Br)c1 | . | . | -7.2 | . | .
CCCCCc1c2c(cc(O)c1C(=O)O)OC(=O)c1c(cc(OC)cc1C(=O)CCCC)O2 | . | . | -6.98 | . | -7.89
Nc1ccc(CSc2ccc(Cl)cc2)cc1 | . | . | . | . | .
Cc1ccc(CNC(=O)CCS(=O)(=O)Cc2ccc(C)cc2)cc1 | . | . | . | . | .
Cn1c(Cn2c(C(F)(F)F)nc3ccccc32)nc2ccccc21 | . | . | . | . | -4.91
COCCCn1c(=O)c2ccccc2n(CC(=O)Nc2ccc3c(c2)OCCO3)c1=O | . | . | . | . | .
CC1(C)CCCN(Cc2c(O)ccc3c(=O)c(-c4nc5ccccc5s4)c(N)oc23)C1 | . | . | . | . | .
CCC(=O)c1ccc(OCC(O)CN(CCc2ccccc2)Cc2ccccc2)cc1 (stereo not given) | . | . | -8.3 | . | .
CN(C)CC/C=C1/c2ccc(F)cc2Sc2ccc(Cl)cc21 | . | . | -7.8 | . | .
CCOC(=O)C1=NN(C(=O)c2cccc(Br)c2)C(O)(C(C)(C)C)C1 (stereo not given) | 95.8 | . | . | . | .
O=C(/C=C(/c1ccc(Cl)cc1)n1cncn1)c1ccccc1 | . | . | . | . | .
COc1ccc(S(=O)(=O)N2CCC(C(=O)NCCC(=O)Nc3nccs3)CC2)cc1 | . | . | . | . | .
CCn1c(=O)c2sccc2n(Cc2ccccc2)c1=O | . | . | . | . | .
COc1ccc(-c2nn(-c3ccccc3)cc2/C=C2/SC(=S)N(CCC(=O)O)C2=O)cc1 | . | . | -7.2 | . | -6
CCOC(=O)c1cc(-c2ccco2)nn1-c1ccc(C)cc1 | . | . | . | . | .
CC1C/C(=C/c2ccco2)C(=O)/C(=C/c2ccco2)C1 (stereo not given) | . | 6.6 | . | . | .
CCOC(=O)c1c(-c2ccccc2)oc2ccc(OCC(O)CNCCN(C)C)cc12 (stereo not given) | . | . | -7.6 | . | .
CCOC(=O)CC1COCCN1C(=O)c1ccc2oc(Cc3ccccc3)nc2c1 (stereo not given) | . | . | . | . | .
O=C(Nc1ccncc1)c1ccc2c(c1)S(=O)(=O)c1ccccc1C2=O | . | . | . | . | .
CCN(CC)CCCNC(=O)CSc1c2c(nc3cc(Cl)ccc13)CCCC2 | . | . | -7.23 | . | .
COc1cccc(/C=N/Nc2nc(N3CCCC3)nc(N3CCCC3)n2)c1O | . | . | -7.7 | . | .
O=C1CC(c2ccccc2)c2cccc(F)c21 (stereo not given) | . | . | . | . | .
COc1ccc([N+](=O)[O-])cc1NC(=O)c1ccccc1N(C)S(C)(=O)=O | . | . | . | 6.98 | .
N#Cc1ccccc1Cn1cc(C#N)c2ccccc21 | . | . | . | . | .
CC1=NN(c2ccc(Br)cc2)C(=O)/C1=C/c1ccc(-c2ccccc2C(=O)O)o1 | . | . | . | 9.3 | .
Cc1ccc(S(=O)(=O)/N=C2\CN(C)C(=O)N2C)cc1 | . | . | . | . | .
O=C(Nc1ccc(C(=O)N2CCCC2)cc1)c1ccccc1Br | . | . | . | . | .
CCCCCN1C(=O)/C(=C/c2c(N3CCc4ccccc4C3)nc3ccccn3c2=O)SC1=S | . | . | . | . | -8.7
O=C1N/C(=N\S(=O)(=O)Cc2ccccc2)S/C1=C/c1cc([N+](=O)[O-])ccc1O | . | . | . | . | .
